Among the data in ChEMBL document CHEMBL2062473, “Laurene-type sesquiterpenes from the Red Sea red alga Laurencia obtusa as potential antitumor-antimicrobial agents” (2012) are MIC and Activity values, retold here.

Each structure is given as a SMILES string. ≈ marks a conversion by molar mass, not a printed value. Calls of active or inactive are those of the source.

The subject of one experiment is Candida albicans. Put plainly: Antifungal activity against Candida albicans after 48 hrs by microtiter broth dilution method. Format: functional. The procedure, abridged: (§1)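 Fungi were grown 24 h at 37 C under 5% CO2 in YPD (1% yeast, 2% peptone, 2% dextrose), then diluted 1:100 in saline and 1:100 in YPD to about 1000 CFU per inoculum. Inocula were added to two-fold serial dilutions in 96-well broth, with drug-free growth and sterility controls. Plates were incubated 48 h at 37 C under 5% CO2. MIC was the lowest concentration without visible turbidity.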
For orientation: In broth dilution the organism is exposed to a series of concentrations in liquid medium.

The next experiment relates to Aspergillus fumigatus. Put plainly: Antifungal activity against wild type Aspergillus fumigatus Af293 after 48 hrs by microtiter broth dilution method. In kind it is functional. To be noted: Af293, 48 h. Put shortly:
as §1

The next experiment deals with Bacillus subtilis. As to the kind of experiment: Antibacterial activity against Bacillus subtilis ATCC 6633 by two fold serial dilution technique. In kind it is functional. The procedure, abridged: (§2)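 Compounds first screened by disk diffusion. Those giving inhibition zones above 15 mm were then tested for bacteriostatic MIC by two-fold serial dilution.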
The test system of a further experiment is Staphylococcus aureus. Put plainly: Antibacterial activity against Staphylococcus aureus ATCC 29213 by two fold serial dilution technique. In kind it is functional. The procedure, abridged: as §2
In another experiment the test system is Pseudomonas aeruginosa. As to the kind of experiment: Antibacterial activity against Pseudomonas aeruginosa ATCC […] by two fold serial dilution technique. Format: functional, organism-based. The procedure, abridged: as §2
Experiment [1] is described as follows: Cytotoxicity against mouse EAC at 25 to 100 uM after 2 hrs by trypan blue staining based hemocytometer analysis. In kind it is functional, Ehrlich. The procedure, abridged:
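Ehrlich ascites cells were aspirated aseptically from a donor animal's peritoneal fluid and kept in RPMI 1640 with 10% FBS. Cells were exposed to compounds at three levels (100, 50, 25) prepared in DMSO/RPMI-1640 for 2 h at 37 C in humidified 5% CO2. Viability was scored by trypan blue exclusion on a hemocytometer; untreated control viability exceeded 95%.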

For `CC(=O)N1CCN(c2ccc(OCC3COC(Cn4ccnc4)(c4ccc(Cl)cc4Cl)O3)cc2)CC1` (centres undefined) [KETOCONAZOLE], the MIC against Candida albicans and with Aspergillus fumigatus was 40 µg/mL (≈ 75.3 µM) each time.

As for `CC1=C(C)[C@@](C)(C2=CCC(CO)=CC2)CC1`, the minimum inhibitory concentration (MIC) (in general, the smallest concentration in the dilution series that meets the test's criterion for growth inhibition) against Candida albicans was determined as 120 µg/mL (≈ 550 µM); against Aspergillus fumigatus, 200 µg/mL (≈ 916 µM); in the experiment with Bacillus subtilis, 39 µg/mL (≈ 179 µM); with Staphylococcus aureus, 31 µg/mL (≈ 142 µM). In the experiment with Pseudomonas aeruginosa, the MIC entry is “inactive”. In experiment [1], this molecule returned an Activity of 79.9%.

Take `CC1=C(C)[C@@](C)(c2ccc(C=O)cc2)CC1` [ISOLAURELDEHYDE]: the MIC is 70 µg/mL (≈ 327 µM) with Candida albicans, 100 µg/mL (≈ 467 µM) in the experiment with Aspergillus fumigatus, 35 µg/mL (≈ 163 µM) with Bacillus subtilis and 27 µg/mL (≈ 126 µM) with Staphylococcus aureus. The MIC entry in the experiment with Pseudomonas aeruginosa is “inactive”. For the same molecule, the Activity in experiment [1] is given as 83.1%.

Consider `CC1=C(C)[C@@](C)(c2ccc(CO)cc2)CC1`, for which the minimal inhibitory concentration (MIC) with Candida albicans turned out to be 2000 µg/mL (≈ 9250 µM); in the experiment on Aspergillus fumigatus it was 2000 µg/mL (≈ 9250 µM); with Bacillus subtilis it was 46 µg/mL (≈ 213 µM); with Staphylococcus aureus, 52 µg/mL (≈ 240 µM). In addition, the MIC result in the experiment on Pseudomonas aeruginosa is “inactive”.
